Source: PubChem BioAssay
Many of the other results were omitted from the sample, so hits are more common in it than they were.
Fibroblast inh = antiproliferative effect on LL 47 fibroblasts – human, LL 47 cells, CellTiter-Glo luminescence, primary screen. LL 47 human lung fibroblast viability, ATP luminescence; hits give low values. viability, % at 10 µM. hit rate 1.1% among 85,000. AID 719, 2007;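 active means viability at or below 50% in the single dose screen; inactive means viability above 50%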;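 further: compound exposure lasted 72 h before the ATP readout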
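material = human LL 47 lung fibroblast cells | dosing = compounds added from tenfold dosing solution, 0.1% DMSO final | timing = overnight cell rest, 72 h compound treatment at 37 °C | measured by = CellTiter-Glo luminescence measuring cellular ATP | evaluation = % viability versus median cells-only luminescence | control set = cell-only wells, no compound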
HCT116 bCat-KO = primary screen for growth suppressors in beta-catenin knockout HCT116 cells (colon tumor, human) | HCT116 beta-catenin knockout viability, CellTiter-Glo, 60 h; hits give low values | hit rate 1.5% among 140,000 | viability, % at 10 µM;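 active means viability at or under a set limit, the compound median less 4 SD, cut at about 6% in these data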
H69AR growth 86K = proliferation blockers of H69AR lung cancer cells, primary screen, cell-based, human, 86K library; hit rate 6% among 85,000; AID 598, 2007; viability, % at 10 µM; H69AR lung tumor viability, ATP luminescence, 72 h; hits give low values;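 active means viability at or below 40%; inactive means viability above 40%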;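 further: multidrug resistant small cell line overexpressing MRP-1 efflux transporter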
PTEN del growth = growth suppression of PTEN-null HCT116, primary screen, cell-based, CellTiter-Glo; HCT116 PTEN-null viability, 60 h; hits give low values; viability, % at 10 µM; hit rate 1.2% among 140,000; AID 827, 2007;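 active means viability at or below a set limit, 4 SD under the median of all tested compounds, cut at about 3.7% in these data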;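 further: PTEN knockout HCT116 line with beta catenin targeted HCT116 as companion control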
Candida biofilm = clotrimazole potentiators killing Candida biofilms, primary screen, with clotrimazole, Alamar Blue | AID 834, 2007 | inhibition, % at 6 µM | hit rate 0.14% among 85,000 | C. albicans biofilm + clotrimazole;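 active means inhibition above 20%; inactive means inhibition below 20%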;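 further: preformed 24 hr biofilms exposed to compound for 48 hr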
HUVEC inhibit = inhibitors of HUVEC proliferation, primary screen, cell-based, 384-well; viability, % at 10 µM (by protocol); hit rate 1.1% among 86,000; AID 648, 2007; CellTiter-Glo luminescence, 72 h; hits give low values;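 active means viability at or below 30%; inactive means viability above 30%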
Each line names hits and unclear results; the compound was inactive in the other large screens.

Cc1ccccc1NC1=C(Cl)C(=O)OC1OC(=O)c1ccco1 (stereo not given)	H69AR growth 86K 9.9
Cc1cc(Nc2ccccc2)nn1C(=O)c1ccccc1	HCT116 bCat-KO 1.5, PTEN del growth 1.2
Cn1c(C(=O)NCCN2CCOCC2)cc2c(=O)n(C)c3ccccc3c21	none
COc1ccc(/C=N/Nc2nc(Nc3ccccc3)nc(N3CCCCC3)n2)cc1OC	none (no result: Fibroblast inh, H69AR growth 86K, Candida biofilm, HUVEC inhibit)
COc1ccc(CC(=O)Nn2c(-c3ccccc3)nc3ccccc3c2=O)cc1	none (no result: Fibroblast inh, H69AR growth 86K, Candida biofilm, HUVEC inhibit)
CCCN1C(=O)C(O)(CC(=O)c2ccc3c(c2)OCCO3)c2ccccc21 (stereo not given)	H69AR growth 86K 17.4
CC1(C)CC(=O)C2=C(C1)OC(/N=C/N1CCOCC1)=C(C#N)C2c1ccccc1 (stereo not given)	none
COc1ccccc1-c1nnc(Nc2nc3c(OC)cccc3s2)o1	HCT116 bCat-KO 5.1 (no result: Fibroblast inh, H69AR growth 86K, Candida biofilm, HUVEC inhibit)
O=C(OCN1C(=O)c2ccccc2C1=O)C1CCCCC1	none
Cc1nc(SCC(=O)Nc2ccc(F)cc2)c2oc3ccccc3c2n1	none
COc1cc(/C=N/NC(=Nc2ccc(C)cc2)c2nc3ccccc3s2)ccc1O	H69AR growth 86K 35
Cc1cc(/C=N/n2cnnc2)c(C)n1-c1ccc(Cl)cc1	none (no result: Fibroblast inh, H69AR growth 86K, Candida biofilm, HUVEC inhibit)
O=c1[nH]c(CSc2nc3ccccc3o2)nc2c1cnn2-c1ccccc1	H69AR growth 86K 17.6
CCN(CC)S(=O)(=O)c1ccc(/C=C/C(=O)Nc2cccc(F)c2)cc1	none (no result: Fibroblast inh, H69AR growth 86K, Candida biofilm, HUVEC inhibit)
CCOC(=O)c1c(C2COc3ccccc3O2)csc1NC(=O)c1ccccc1 (stereo not given)	HCT116 bCat-KO 0.8, PTEN del growth 0.5
COC(=O)c1c(NC(=O)c2ccco2)sc(C(=O)Nc2ccc(F)cc2)c1C	H69AR growth 86K 3.6
COC(=O)c1ccc(COc2ccccc2/C=C(\C#N)C(=O)Nc2c(C)cccc2C)cc1	HCT116 bCat-KO 2.4, PTEN del growth 1.8 (no result: Fibroblast inh, H69AR growth 86K, Candida biofilm, HUVEC inhibit)
O=C(CSc1nc2sc3c(c2c(=O)n1Cc1ccco1)CCC3)N1CCc2ccccc21	H69AR growth 86K 28.6 (no result: HCT116 bCat-KO, PTEN del growth)
O=C(CSc1ncnc2c1oc1ccccc12)Nc1nc2ccccc2s1	H69AR growth 86K 13, HUVEC inhibit 16
Cc1ccc(N(C(=O)Cn2nnc(-c3ccc(F)cc3)n2)C(CC(C)C)C(=O)NCC2CCCO2)cc1 (stereo not given)	none (no result: Fibroblast inh, H69AR growth 86K, Candida biofilm, HUVEC inhibit)
Cc1nc(C#N)c(N/N=C/c2c(F)cccc2Cl)o1	none (no result: Fibroblast inh, H69AR growth 86K, Candida biofilm, HUVEC inhibit)
CN1CCN(/C=N/C2=C(C#N)C(c3ccccc3)C3=C(CC(C)(C)CC3=O)O2)CC1 (stereo not given)	H69AR growth 86K 39
NCCCC[C@@H]1NC(=O)c2cc([N+](=O)[O-])cc(I)c2SC[C@@H](C(N)=O)NC(=O)[C@H](Cc2ccc(O)cc2)NC1=O	none (no result: Fibroblast inh, H69AR growth 86K, Candida biofilm, HUVEC inhibit)
COc1ccc(N=c2oc3c(OC)cccc3cc2C(=O)NCc2ccco2)cc1OC	H69AR growth 86K 36
CC(C)Cn1c(N)c(C(=O)CSc2ncnc3sc4c(c23)CCCC4)c(=O)n(C)c1=O	none (no result: Fibroblast inh, H69AR growth 86K, Candida biofilm, HUVEC inhibit)
COCCn1c(SCC(=O)Nc2ccc(N3CCOCC3)cc2)nc2ccccc21	none (no result: Fibroblast inh, H69AR growth 86K, Candida biofilm, HUVEC inhibit)
O=C(O)/C=C/C(=O)Nc1ccccc1SC(F)(F)F	none (no result: Fibroblast inh, H69AR growth 86K, Candida biofilm, HUVEC inhibit)
Cn1c(=O)c(C(=O)Nc2ncccc2O)c(O)c2ccccc21	none
CC1=C(C(=O)OCC2CCCO2)C(c2ccncc2)C2=C(CC(C)(C)CC2=O)N1 (stereo not given)	none
CCCCn1c(SCC(=O)Nc2cc(NC(=O)c3ccco3)ccc2C)nc2ccccc2c1=O	H69AR growth 86K 6.8
Cc1cc(C)cc(N(CCC(=O)Nc2nnc(C)s2)S(=O)(=O)c2ccc(Cl)cc2)c1	none (no result: Fibroblast inh, H69AR growth 86K, Candida biofilm, HUVEC inhibit)
CCOC(=O)N1CCC(N2CCN(S(=O)(=O)c3ccc(Cl)cc3)CC2)CC1	H69AR growth 86K 27
Nc1nc2ccccc2n1/N=C/c1ccc([N+](=O)[O-])s1	HCT116 bCat-KO 3.5, PTEN del growth 2.6 (no result: Fibroblast inh, H69AR growth 86K, Candida biofilm, HUVEC inhibit)
CCOc1c(Br)cc(C2NS(=O)(=O)N=C3CCCCCN32)cc1OC (stereo not given)	H69AR growth 86K 34
C/C(CC(=O)NC1CCCC1)=N\NC(=O)c1ccc([N+](=O)[O-])c(Cl)c1	none (no result: Fibroblast inh, H69AR growth 86K, Candida biofilm, HUVEC inhibit)
